An excerpt weighted towards active compounds, which were near 1.3% of everything screened.
NSD2 inh = NSD2 (human) methyltransferase inhibition | O96028 | NSD2 peptide methylation, AlphaScreen, 120 min | inhibition, % at 12.5 µM | actives 0.54% (n = 310,000) | AID 743445; in the data active = inhibition above about 50%
TDP2 absorb = TDP2 (human) inhibition, absorbance primary screen; inhibition, % at 12.8 µM; AID 720702; O95551; actives 0.34% (n = 370,000); recombinant TDP2, T5PNP hydrolysis, p-nitrophenol absorbance 415 nm;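 active = inhibition above the mean of all tested compounds plus 3 SD, set per campaign, cut at about 25% in these data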;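 note: 0% = DMSO with enzyme and 100% = buffer with substrate but no TDP2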
Target sequence (O95551 whole entry, looked up): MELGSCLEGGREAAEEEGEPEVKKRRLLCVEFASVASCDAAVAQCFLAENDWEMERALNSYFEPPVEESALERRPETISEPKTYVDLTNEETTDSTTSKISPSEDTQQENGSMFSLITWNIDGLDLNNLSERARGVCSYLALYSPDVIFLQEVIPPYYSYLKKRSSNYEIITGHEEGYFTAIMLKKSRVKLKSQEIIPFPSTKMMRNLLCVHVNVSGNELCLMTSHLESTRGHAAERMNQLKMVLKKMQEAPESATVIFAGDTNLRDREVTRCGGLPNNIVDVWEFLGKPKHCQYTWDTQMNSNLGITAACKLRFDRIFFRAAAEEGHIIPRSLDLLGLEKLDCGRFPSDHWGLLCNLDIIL
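Assay system: recombinant human TDP2 / Reagent: T5PNP substrate at 5 mM, a TopII-DNA adduct mimic / Measured by: epi absorbance from released p-nitrophenol / Evaluation: % inhibition relative to enzyme-containing and enzyme-free wells / Control set: enzyme-free and DMSO wells / Replicates: each compound tested once, singlicate / Schedule: enzyme reaction with compound for 2 h at 37 °C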
LEDGF integ inh = blocks HIV-1 LEDGF/p75-dependent DNA integration; inhibition, % at 3.7 µM; actives 0.64% (n = 370,000); TR-FRET IN-LEDGF/p75 DNA integration, Eu/Cy5;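 active = inhibition above the screen-wide mean plus 3 SD, cut at about 13% in these data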;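 note: signal is the Cy5 over europium emission ratio at 671 and 618 nm; 0% = plate median of compound wells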
UCH37 DUB inh = inhibitors of human deubiquitinating enzyme UCH37. Q9Y5K5. purified proteasome/UCH37, Ub-AMC cleavage fluorescence. inhibition, % (no concentration beside the values). actives 0.33% (n = 330,000). AID 588478;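 active = mean inhibition over replicate wells above about 20%, limit read from the data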;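 note: 0% = compound-free wells with enzyme and 100% = wells lacking proteasome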
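Material: human UCH37 enzyme supplied as purified proteasome complex. Measure: % inhibition of Ub-AMC cleavage fluorescence. Medium: pH 7.4 Tris-HCl (50 mM) with ovalbumin, ATP-MgCl2, DTT. Times: 30 min preincubation with enzyme, 25 min cleavage at room temperature. Detection: AMC fluorescence intensity at 355/460 nm.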
CASP6 VEID inh = caspase-6 (human) enzyme inhibition. actives 0.53% (n = 350,000). purified caspase-6, Z-VEID-R110 cleavage fluorescence. inhibition, % at 12.5 µM. P55212;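 active = mean inhibition across replicates at least about 35%, with every replicate also reaching that limit, limit read from the data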;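 note: 0% = median of neutral control wells and 100% = no fluorescence left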
Target sequence (P55212 24-179 limits assumed): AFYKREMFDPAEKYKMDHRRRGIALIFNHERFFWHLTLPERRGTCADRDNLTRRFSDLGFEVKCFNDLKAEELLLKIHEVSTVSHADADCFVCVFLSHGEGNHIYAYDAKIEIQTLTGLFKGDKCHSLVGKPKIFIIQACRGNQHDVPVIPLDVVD
Target sequence (P55212 194-293 limits assumed): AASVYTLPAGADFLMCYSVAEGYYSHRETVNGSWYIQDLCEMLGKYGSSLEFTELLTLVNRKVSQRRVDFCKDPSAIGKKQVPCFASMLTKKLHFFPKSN
TDP2 confirm = confirmation of human TDP2 inhibitors; shares compounds with TDP2 absorb; AID 743263; inhibition, % at 12.8 µM; recombinant human TDP2, absorbance read-out; actives 22% (n = 1,100); in the data active = inhibition above about 25%;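 note: 0% = vehicle with enzyme and 100% = no enzyme buffer only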
An asterisk follows results filed as active; i = inactive; nt = not tested or not shown.

SMILES | NSD2 inh | TDP2 absorb | LEDGF integ inh | UCH37 DUB inh | CASP6 VEID inh | TDP2 confirm
C=CCn1c(=S)[nH]c2sccc2c1=O | 10 | 60* | -1 | 3 | 10 | 2
CC(C)(C)NC(=O)C(=O)NC(=O)c1c(F)cccc1Cl | -6 | 43* | 0 | 4 | 0 | -5
O=C(CCC(=O)Nc1ccc(Br)cc1)NN=Cc1ccc(F)cc1 | nt | nt | nt | 2 | nt | nt
O=C(c1cc(-c2ccc(Cl)cc2)on1)N1CCCCCC1 | 0 | 2 | -1 | -2 | -4 | nt
NS(=O)(=O)c1ccc(CCNCC(=O)NCc2ccccc2Cl)cc1 | -3 | 27* | 2 | 3 | 2 | 1
CCS(=O)(=O)c1nc(S(=O)(=O)c2ccc(C)cc2)c(N2CCN(CCO)CC2)s1 | -3 | 25* | 0 | 5 | -1 | 4
COc1ccc(Cl)cc1S(=O)(=O)N1CCC(C(=O)NCCC2=CCCCC2)CC1 | -2 | -4 | 7 | 2 | 0 | nt
Cc1ccc(OCCN2CCCC2)cc1 | 2 | 25* | 0 | 4 | -7 | 11
O=C1CC(NS(=O)(=O)c2cccnc2)CN1c1ccccc1 (configuration not stated) | -1 | 3 | -2 | 5 | 0 | nt
COc1ccc(-c2csc3ncnc(N4CCN(S(=O)(=O)c5cccc(C(F)(F)F)c5)CC4)c23)cc1 | 0 | 25* | 4 | -1 | -1 | 1
Nc1nonc1C(=NO)N1CCN(CCO)CC1 | nt | nt | nt | 3 | nt | nt
CC1=NN(c2ccc(F)cc2)C(=O)C1C(c1cccc(O)c1)c1c(C)[nH]n(-c2ccc(F)cc2)c1=O (configuration not stated) | 8 | 89* | 39* | 9 | nt | 48*
COc1cc(/C=C2\C(=O)N(CCC#N)N=C2C)ccc1OCC(=O)Nc1ccccc1 | 44 | 84* | 9 | -1 | nt | 20
Cc1cc(Cl)c(OCCOCCN2CCN(C)CC2)c(Br)c1 | 1 | 34* | 7 | 1 | -24 | 9
O=C(CSc1ccc(Cl)cc1)NC1=NN(c2ccccc2)C(=O)C1 | 2 | 25* | 4 | 3 | 4 | -1
CCC(=O)c1ccc(OCC(O)Cn2c(C)nc3ccccc32)cc1 (configuration not stated) | 0 | -11 | -3 | 0 | nt | nt
CCCCN(C(C)=O)C1CC(=O)N(c2ccc(OCCC)cc2)C1=O (configuration not stated) | 21 | 29* | 4 | 1 | 4 | -5
CCN(CC)c1ccc(NC(=O)Nc2ccc(C(C)=O)cc2)cc1 | 1 | 9 | -1 | 5 | nt | nt
Cn1ccnc1C(=NNC(=O)c1ccc(O)cc1)c1cccc([N+](=O)[O-])c1 | nt | nt | nt | 10 | nt | nt
C=CCNc1nc(C(=O)OCC(=O)c2ccc(Cl)cc2)cs1 | 1 | 25* | 4 | 0 | -1 | -6
Nc1ccc2nn(-c3ccc(F)cc3)nc2c1 | 4 | 34* | -7 | i | -1 | 12
CC(=NNC(=O)CN1CCCCC1)c1cccc([N+](=O)[O-])c1 | nt | nt | nt | 2 | nt | nt
Cn1[nH]c(CSc2ccc(Cl)cc2)cc1=O | 7 | 48* | 6 | -1 | 6 | 3
Cc1ccc(C)c(CN2CCSCC2)c1 | -1 | 26* | -5 | 6 | 0 | 4
COc1ccc(CCNC(=O)C2CCN(S(=O)(=O)c3ccc4nc5c(c(C(=O)O)c4c3)CCCC5)CC2)cc1OC | 1 | 20 | 5 | -2 | 14 | nt
SMILES | NSD2 inh | TDP2 absorb | LEDGF integ inh | UCH37 DUB inh | CASP6 VEID inh | TDP2 confirm
COc1ccc(CCN(C)C(=O)C2CCCN(C3CCN(Cc4ccccc4)CC3)C2)cc1OC (configuration not stated) | 2 | 32* | 5 | 1 | -6 | 9
O=C(NCC(c1ccco1)N1CCOCC1)c1c(F)cccc1F (configuration not stated) | -2 | 25* | -2 | 1 | -1 | -2
CCN(C(=O)COC(=O)c1[nH]c(=O)[nH]c(=O)c1N)c1ccccc1 | -3 | 30* | -3 | -20 | 9 | 0
Oc1ccc(N=Nc2cccc(Cl)c2)cc1C=Nc1ccc(N2CCOCC2)cc1 | 2 | -1 | 13 | 9 | -1 | nt
CCOc1ccc(Cl)cc1C=NNC(=O)c1ccccc1 | nt | nt | nt | -2 | nt | nt
CCCCC1CC(C(C)=NNC(N)=O)OC1=O (configuration not stated) | nt | nt | nt | 3 | nt | nt
CCOC(=O)C1CCN(S(=O)(=O)c2cc(C(=O)N3CCCCC3)ccc2OC)CC1 | 0 | 25* | 2 | 5 | 4 | -1
O=C(O)c1ccccc1/C=N/Nc1ccc(S(=O)(=O)N2CCOCC2)cc1[N+](=O)[O-] | nt | -8 | 2 | nt | 3 | nt
O=C(N/N=C/c1c(F)cccc1Cl)C1CC1 | -1 | 63* | -3 | nt | 0 | -1
CNc1ccc(Br)cc(C(=O)/C=C/c2cc(OC)ccc2OC)c1=O | 12 | -2 | 10 | 7 | nt | nt
CCOc1ccc(-c2[nH]nc3c2C(c2ccc4c(c2)OCO4)C(C#N)=C(N)O3)cc1OC (configuration not stated) | -1 | 27* | -1 | nt | nt | 5
COc1cc(C=NNC(=O)c2cccc3ccccc23)cc(OC)c1O | nt | nt | nt | 2 | nt | nt
CCc1ccccc1-n1c(SCC(=O)NC)nnc1-c1ccco1 | -2 | 4 | -2 | 3 | -3 | nt
CC(Cc1ccccc1)=NNC(=O)CNC(=O)c1ccc(C(C)(C)C)cc1 | nt | nt | nt | 1 | nt | nt
O=C1c2ccccc2CCc2ccccc21 | 0 | -1 | 0 | 1 | 0 | nt
CCN(CC)c1ccc(/C=C2\C(=O)N(c3nnc(C)c(=O)[nH]3)N=C2C)cc1 | 5 | 26* | 4 | 3 | 36* | 4
C=CCc1cccc(C=NNC(=O)CNc2cccc3ccccc23)c1O | nt | nt | nt | 1 | nt | nt
CCN(CC)S(=O)(=O)c1cccc(C(=O)OCC(=O)Nc2ccccc2OC(F)F)c1 | 27 | 64* | 0 | 0 | nt | -7
COc1ccc(-c2cc(C(=O)OCC(=O)c3c(N)n(C)c(=O)n(C)c3=O)c3ccccc3n2)cc1 | 1 | 6 | 1 | -210 | 1 | nt
COc1ccc(C)cc1NC(=O)CCNC(=O)c1ccco1 | 5 | 26* | 3 | 1 | -3 | 8
Cc1cccc(NC(=S)NN2CCOCC2)c1C | 0 | -11 | 1 | -1 | nt | nt
Cc1cc2oc(C(=O)NCCc3ccc(S(N)(=O)=O)cc3)c(C)c2cc1C | 0 | 30* | -5 | -2 | -1 | 3
Cc1nn(-c2ccccc2)c2c1C(c1c(C)[nH]c(C#N)c1C)C(C#N)=C(N)O2 (configuration not stated) | -2 | 35* | 4 | 1 | nt | -2
O=c1cc(-c2ccc(Cl)cc2)[nH][nH]1 | 1 | 74* | 13 | 3 | nt | 10
O=C(Nc1cc(Cl)ccc1-n1cncn1)c1cc(F)cc(F)c1 | 0 | -4 | -2 | 3 | 4 | nt
CSC1=NC(=O)/C(=C\c2cccc3ccccc23)S1 | 4 | 25* | 4 | 2 | 3 | 0
NC(=O)C1CCN(C2=C(NS(=O)(=O)c3ccc(Br)cc3)C(=O)c3ccccc3C2=O)CC1 | 52* | 38* | 7 | 21* | 8 | 9
CCOC(=O)NN=Cc1ccc(-c2cc(Cl)ccc2Cl)o1 | nt | nt | nt | 2 | nt | nt
COc1ccc(-c2[nH][nH]c(=O)c2NC(=O)c2ccc(C)cc2)cc1 | nt | 25* | 2 | nt | 4 | 30*

From PubChem
